Experimental data taken from ChEMBL document CHEMBL2417552, “Screen of pseudopeptidic inhibitors of human sirtuins 1-3: two lead compounds with antiproliferative effects in cancer cells” (J Med Chem, 2013).
Calls of active or inactive are those of the source. No cut-off for these calls is given here.

Assays:
MCF7 [1] = assay: Cytotoxicity against human MCF7 cells at 50 uM by LDH assay; type: functional, cell-based
MCF7 [2] = assay: Effect on alpha-tubulin acetylation in human MCF7 cells at 50 uM after 6 to 18 hrs by Western blotting analysis; type: functional, cell-based
Procedure, shortened: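 MCF-7 cells seeded 24 h ahead, treated for 6 or 18 h, then lysed in M-PER. Lysates run on SDS-PAGE, transferred to nitrocellulose and probed with mouse monoclonal anti-acetylated α-tubulin and anti-total α-tubulin. Detection with peroxidase anti-mouse secondary and ECL Plus.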

[3] = Cytotoxicity against human SH-SY5Y cells at 20 uM by LDH assay; type: cell-based
[4] = target: T1, NAD-dependent protein deacetylase sirtuin-3, mitochondrial (Homo sapiens, UniProt Q9NTG7); assay: Inhibition of human recombinant His-tagged SIRT3 using KI179 as substrate preincubated for 5 mins followed by enzyme addition measured after 1 hr by fluorescence assay
T1 sequence (Q9NTG7 whole entry): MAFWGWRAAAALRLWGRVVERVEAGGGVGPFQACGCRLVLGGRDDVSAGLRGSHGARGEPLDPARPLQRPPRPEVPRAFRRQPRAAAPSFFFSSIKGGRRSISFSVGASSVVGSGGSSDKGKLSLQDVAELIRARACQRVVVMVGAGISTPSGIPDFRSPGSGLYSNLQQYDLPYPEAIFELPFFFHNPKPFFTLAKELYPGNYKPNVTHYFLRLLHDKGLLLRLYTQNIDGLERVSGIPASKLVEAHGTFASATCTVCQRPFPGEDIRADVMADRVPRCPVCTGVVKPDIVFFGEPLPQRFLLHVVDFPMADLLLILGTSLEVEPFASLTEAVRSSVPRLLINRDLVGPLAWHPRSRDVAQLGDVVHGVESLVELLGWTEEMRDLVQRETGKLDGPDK

[5] = target: T2, NAD-dependent protein deacetylase sirtuin-2 (Homo sapiens, UniProt Q8IXJ6); assay: Inhibition of human recombinant GST-tagged SIRT2 using KI179 as substrate preincubated for 5 mins followed by enzyme addition measured after 1 hr by fluorescence assay
T2 sequence (Q8IXJ6 whole entry): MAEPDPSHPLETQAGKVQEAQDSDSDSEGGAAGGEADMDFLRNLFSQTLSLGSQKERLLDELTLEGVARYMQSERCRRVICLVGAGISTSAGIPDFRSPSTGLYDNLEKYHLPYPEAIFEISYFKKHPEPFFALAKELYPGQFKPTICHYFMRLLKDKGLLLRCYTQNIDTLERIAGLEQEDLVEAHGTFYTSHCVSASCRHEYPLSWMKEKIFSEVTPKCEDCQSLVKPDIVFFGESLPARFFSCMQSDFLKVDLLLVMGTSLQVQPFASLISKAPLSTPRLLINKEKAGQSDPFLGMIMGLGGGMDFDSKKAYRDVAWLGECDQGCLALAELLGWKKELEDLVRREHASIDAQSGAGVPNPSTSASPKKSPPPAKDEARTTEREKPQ
Procedure, shortened: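 Fluor de Lys deacetylation assay. […] Mix preincubated 5 min at room temperature, started with enzyme, run 1 h at 37°C. Developer with 2 mM nicotinamide then added for 45 min at 37°C before fluorescence reading.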

[6] = target: T3, NAD-dependent protein deacetylase sirtuin-2 (Homo sapiens) (UniProt Q8IXJ6); assay: Inhibition of human recombinant GST-tagged SIRT2 using KI179 as substrate at 50 uM preincubated for 5 mins followed by enzyme addition measured after 1 hr by fluorescence assay relative to control
T3 sequence (whole entry): T2 sequence (Q8IXJ6 whole entry)
Procedure, shortened: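 Recombinant GST-SIRT2, Fluor de Lys assay in SIRT assay buffer. Acetylated peptide KI179 at 0.7 Km (Km 198 µM) and NAD+ at 0.9 Km (reported Km 547 µM). Buffer, substrate, NAD+ and compound in DMSO preincubated 5 min at room temperature. Enzyme added to start; 1 h at 37 °C. Developer with 2 mM nicotinamide added; 45 min at 37 °C; fluorescence read. Mean ± SD, ≥3 experiments.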

Compound: COc1ccc(C(=O)CNC(=O)[C@H](CCCCNC(C)=S)NC(=O)OCc2ccccc2)cc1
- Activity (MCF7 [1]): inactive
- Activity (MCF7 [2]): inactive
- Activity [3]: Non-toxic
- IC50 [4]: 8.35 µM
- IC50 [5]: 2.53 µM
- inhibition [6]: 97%
